Results from different studies.
Each line is one published result; the experiments were not run side by side.
Target: Mitogen-activated protein kinase kinase kinase 20 (MAP3K20, Homo sapiens, UniProt Q9NYL2)

Compound	read-out	action	technique	tested at	endpoint	result
O=C(Nc1cnn(-c2csc(C(=O)NC3COC3)c2)c1)Nc1c(F)cccc1Cl	enzyme activity	inhibitor	–	5 µM	remaining activity	90.4%
Cc1ccc(NC(=O)c2ccc(CN3CCN(C)CC3)cc2)cc1Nc1nc(-c2cccnc2)cs1	cell-free assay	–	–	0.5 µM	remaining signal	86.8%
N#CC1c2c([nH]c3c(Cl)c(Cl)ccc23)C(=O)NC12CCCCC2 (racemic)	thermal stability	–	DSF	10 µM	ΔTm	-0.3 °C
O=C(Nc1cnn(-c2csc(C(=O)NC3COC3)c2)c1)Nc1ccccc1Cl	enzyme activity	inhibitor	–	5 µM	remaining activity	101%
CC(=O)c1c(NS(C)(=O)=O)c2cc(-c3ccc(Cl)cc3)c(-c3ccc(Cl)cc3Cl)nc2n(C)c1=O	cell-free assay	–	competition with immobilised ligand	1 µM	remaining binding	92%
O=C1NC(=O)c2cc(Nc3ccc(F)cc3)c(Nc3ccc(F)cc3)cc21	cell-free assay	–	–	0.5 µM	remaining signal	94.5%
Cn1c2c(Cl)c(Cl)ccc2c2cn[nH]c(=O)c21	thermal stability	–	DSF	10 µM	ΔTm	0.4 °C
COc1ccc2c(O[C@@H]3C[C@H]4C(=O)N[C@]5(C(=O)O)CC5/C=C\CCCCC[C@H](NC(=O)OC5CCCC5)C(=O)N4C3)cc(-c3csc(NC(=O)C(C)C)n3)nc2c1C (some centres unmarked)	cell-free assay	–	competition with immobilised ligand	1 µM	remaining binding	83%
Cn1c2c(c3ccc(Cl)c(Cl)c31)C(C#N)C1(CCOCC1)NC2=O (centres unmarked)	thermal stability	–	DSF	10 µM	ΔTm	0.1 °C
c1ccc(CNc2nc(N3CCOc4ccccc43)nc3c2CCCC3)cc1	target engagement in cells	inhibitor	chemoproteomics	20 mM	inhibition	-6.3%
COc1cc(Cl)c(C(=O)N[C@@H](CN[C@H]2CC[C@@H](N)CC2)Cc2ccc(C#N)cc2)cc1-c1ccc(CN[C@H](C)c2ccc(C)cc2)o1	enzyme activity	inhibitor	–	1 µM	remaining activity	97%
Cn1c2c(Cl)c(Cl)ccc2c2cc(N)[nH]c(=O)c21	thermal stability	–	DSF	10 µM	ΔTm	0.6 °C
Nc1c(C(=O)NCc2ccc(C(=O)NCCCC3CCCCC3)cc2)cnn1-c1ccccc1	binding	–	competition with immobilised ligand	1 µM	remaining binding	42%
Cn1c2c(c3ccccc31)C(C#N)C(C)(C)NC2=O (centres unmarked)	thermal stability	–	DSF	10 µM	ΔTm	-0.3 °C
COc1cc2nccc(Oc3ccc(NC(=O)c4c5n(n(-c6ccc(F)cc6)c4=O)CCCC5)cc3)c2cc1OC	enzyme activity	inhibitor	–	0.1 µM	inhibition	-4%
CNC(=O)c1cc(Oc2ccc(NC(=O)Nc3ccc(Cl)c(C(F)(F)F)c3)cc2)ccn1	cell-free assay	–	–	0.5 µM	remaining signal	16.7%
O=C(NC[C@@H]1[C@H]2CN(C(=O)OCc3cc(C(F)(F)F)cc(C(F)(F)F)c3)C[C@@H]12)c1ccc2[nH]nnc2c1	cell-free assay	–	competition with immobilised ligand	1 µM	remaining binding	86%
CC(C)(O)[C@H]1CC[C@H](Nc2ccc3ncc(-c4cccc(C(F)(F)F)c4)n3n2)CC1	enzyme activity	inhibitor	–	1 µM	remaining activity	75.7%
CC(=O)N1CCC(c2ccc(C(=O)NC(=N)N)cc2C(F)(F)F)CC1	cell-free assay	–	competition with immobilised ligand	1 µM	remaining binding	100%
Cn1c2c(c3ccc(Cl)c(Cl)c31)C(C#N)C1(CCNCC1)NC2=O (racemic)	thermal stability	–	DSF	10 µM	ΔTm	0 °C
CN(c1ccnc(CNc2nc(Nc3ccc4c(c3)CC(=O)N4)ncc2C(F)(F)F)n1)S(C)(=O)=O	cell-free assay	–	competition with immobilised ligand	1 µM	remaining binding	100%
CCOc1cc(-c2nncn2C)ccc1Nc1ncc2cc(C)nc(NCC(C)(C)C)c2n1	cell-free assay	–	TR-FRET	1 µM	inhibition	≤ 15%
CSc1cccnc1N1CCN(Cc2nc3ccccc3[nH]2)CC1	cell-free assay	–	competition with immobilised ligand	1 µM	remaining binding	100%
Cc1ccc(C(=O)Nc2ccc(CN3CCN(C)CC3)c(C(F)(F)F)c2)cc1C#Cc1cnc2cccnn12	enzyme activity	inhibitor	–	23.5 nM	remaining activity	2.9%
Cc1c(C(=O)O)cc(-c2ccc(C3CCNCC3)cc2)c2ccc(-c3ccc(C(F)(F)F)cc3)cc12	binding	–	competition with immobilised ligand	1 µM	remaining binding	100%
CC(C)(C)c1nc2c(s1)c1nc(N)ncc1c1ccc(NS(=O)(=O)c3c(F)cccc3F)c(F)c12	enzyme activity	inhibitor	radiometric	1 µM	remaining activity	103%
